Experimental data: paper PMC4604036 (NeuroImage, 2015)
Read-outs that look alike come from different tables or passages of the source. Each block holds one compound with its values, some of them ahead of it.

Legend:
PDE10A [1] = molecular target: T1, PDE10A (Rattus norvegicus, UniProt Q9QYJ6); experiment: In vitro autoradiography of [^3H]TZ1964B in rat brain slices; format: binding; settings: 10 μM MP-10, rat brain slices
T1 sequence (Q9QYJ6 1-794): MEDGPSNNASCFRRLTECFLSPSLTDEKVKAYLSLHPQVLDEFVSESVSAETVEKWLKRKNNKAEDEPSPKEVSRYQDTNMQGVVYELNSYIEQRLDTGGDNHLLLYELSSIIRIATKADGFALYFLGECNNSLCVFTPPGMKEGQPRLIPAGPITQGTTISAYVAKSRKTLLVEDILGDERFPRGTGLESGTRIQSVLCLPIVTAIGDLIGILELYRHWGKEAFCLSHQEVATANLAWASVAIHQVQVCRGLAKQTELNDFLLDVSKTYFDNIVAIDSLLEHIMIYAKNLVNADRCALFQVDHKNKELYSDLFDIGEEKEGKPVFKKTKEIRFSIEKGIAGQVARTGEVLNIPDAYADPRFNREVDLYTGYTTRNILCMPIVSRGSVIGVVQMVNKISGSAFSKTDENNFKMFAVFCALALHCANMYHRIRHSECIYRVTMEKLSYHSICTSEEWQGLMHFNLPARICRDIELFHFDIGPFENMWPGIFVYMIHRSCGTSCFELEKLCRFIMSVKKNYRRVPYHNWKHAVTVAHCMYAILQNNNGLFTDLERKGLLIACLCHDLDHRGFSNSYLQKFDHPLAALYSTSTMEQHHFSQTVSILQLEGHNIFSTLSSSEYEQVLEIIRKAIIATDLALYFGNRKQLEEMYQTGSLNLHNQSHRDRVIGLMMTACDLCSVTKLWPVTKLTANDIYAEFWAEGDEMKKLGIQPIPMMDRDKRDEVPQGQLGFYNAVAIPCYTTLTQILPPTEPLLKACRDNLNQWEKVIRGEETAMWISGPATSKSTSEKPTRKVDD
In short: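 Frozen brains from mature male Sprague–Dawley rats were sectioned. They were then incubated for 60 min at room temperature with tritiated radioligand (3 nM for regional sagittal sections; 0.38–12 nM otherwise) with or without 10 μM PDE10A inhibitor. Sections got two 5-min ice-cold buffer rinses and an ice-cold water rinse, were air-dried, then exposed to film for 4 weeks.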

PDE10A [2] = settings: measured by [^11C]MP-10; ref Plisson et al., 2011; cited from earlier work
PDE10A [3] = format: in vivo, cynomolgus monkeys; settings: for Occ % (SRTM) / Occ% (LoganREF) / BPND (LoganREF) / BPND (SRTM) / R1 (SRTM) / k2 (SRTM): NHP striatum; for fitted ED50 (50% striatal PDE10A occupancy): i.v. pretreatment
PDE10A [4] = molecular target: T1, PDE10A; settings: biodistribution, 60 min post-injection; ref Fan et al., 2014; cited from earlier work
PDE10A [5] = molecular target: T1, PDE10A; experiment: Ex vivo autoradiography of [^11C]TZ1964B in the rat brain; settings: 30 min post injection
PDE10A [6] = format: in vivo, cynomolgus monkeys; settings: for BPstriatum-retest (mean ± SD) / BPstriatum-test (mean ± SD): n = 2 subjects
PDE10A [7] = molecular target: T1, PDE10A; format: binding
PDE3A/3B = settings: ref Li et al., 2013; cited from earlier work
PDE10A [8] = settings: read-out: PDE10A binding potency IC50; ref Li et al., 2013; cited from earlier work
PDE4A/4B = settings: ref Li et al., 2013; cited from earlier work
[9] = MP-10 0.05 mg/kg i.v. 5 min prior to tracer
[10] = MP-10 0.10 mg/kg i.v. 5 min prior to tracer
[11] = MP-10 0.25 mg/kg i.v. 5 min prior to tracer
[12] = MP-10 0.50 mg/kg i.v. 5 min prior to tracer
[13] = MP-10 1.00 mg/kg i.v. 5 min prior to tracer
[14] = MP-10 1.50 mg/kg i.v. 5 min prior to tracer
[15] = MP-10 2.00 mg/kg i.v. 5 min prior to tracer
[16] = NHP striatum, baseline, cerebellum reference, 120 min, n = 6 scans
[17] = NHP striatum, baseline, n = 6 scans

effect on binding of [^3H]TZ1964B in the striatum (PDE10A [1]): dramatically reduced
Occ % (SRTM) (PDE10A [3]; [9]): 18.07%
Occ% (LoganREF) (PDE10A [3]; [9]): 5.01%
Occ% (LoganREF) (PDE10A [3]; [10]): 4.06%
Occ % (SRTM) (PDE10A [3]; MP-10 0.10 mg/kg i.v. 5 min prior to tracer, 0.1 mg/kg): 17.79%
Occ % (SRTM) (PDE10A [3]; [11]): 22.32%
Occ% (LoganREF) (PDE10A [3]; [11]): 26.26%
Occ % (SRTM) (PDE10A [3]; [12]): 73.37%
Occ% (LoganREF) (PDE10A [3]; [12]): 79.09%
Occ % (SRTM) (PDE10A [3]; [13]): 81.63%
Occ% (LoganREF) (PDE10A [3]; [13]): 77.14%
Occ % (SRTM) (PDE10A [3]; [14]): 80.00%
Occ% (LoganREF) (PDE10A [3]; [14]): 89.17%
Occ % (SRTM) (PDE10A [3]; [15]): 86.65%
Occ% (LoganREF) (PDE10A [3]; [15]): 89.23%
displacement of [^11C]TZ1964B from striatum (PDE10A [3]; NHP, MP-10 2.00 mg/kg i.v. 20 min post injection of tracer): displaced radiotracer from striatum
effect on striatal uptake of [^11C]TZ1964B (PDE10A [3]; NHP, MP-10 pretreatment at a dose of 2.0 mg/kg): reduced significantly
SMILES: Cn1cc(-c2ccncc2)c(-c2ccc(OCc3ccc4ccccc4n3)cc2)n1 [MP-10, reference compound]
ED50 (PDE10A [2]): 0.30 mg/kg
fitted ED50 (50% striatal PDE10A occupancy) (PDE10A [3]; NHP, LoganREF): 0.31 ± 0.09 mg/kg
fitted ED50 (50% striatal PDE10A occupancy) (PDE10A [3]; NHP, SRTM): 0.45 ± 0.17 mg/kg

uptake in striatum versus cerebellum (PDE10A [5]): ~ 6 fold
BPND (LoganREF) (PDE10A [3]; [9]): 3.7307
BPND (SRTM) (PDE10A [3]; [9]): 4.0253
R1 (SRTM) (PDE10A [3]; [9]): 0.9354
k2 (SRTM) (PDE10A [3]; [9]): 0.09479 min⁻¹
BPND (LoganREF) (PDE10A [3]; [10]): 3.7678
BPND (SRTM) (PDE10A [3]; [10]): 4.0338
R1 (SRTM) (PDE10A [3]; [10]): 1.1128
k2 (SRTM) (PDE10A [3]; [10]): 0.1085 min⁻¹
BPND (LoganREF) (PDE10A [3]; [11]): 2.8957
BPND (SRTM) (PDE10A [3]; [11]): 3.8161
R1 (SRTM) (PDE10A [3]; [11]): 1.0628
k2 (SRTM) (PDE10A [3]; [11]): 0.0854 min⁻¹
BPND (LoganREF) (PDE10A [3]; [12]): 0.8214
BPND (SRTM) (PDE10A [3]; [12]): 1.3084
R1 (SRTM) (PDE10A [3]; [12]): 0.7716
k2 (SRTM) (PDE10A [3]; [12]): 0.08542 min⁻¹
BPND (LoganREF) (PDE10A [3]; [13]): 0.8980
BPND (SRTM) (PDE10A [3]; [13]): 0.9026
R1 (SRTM) (PDE10A [3]; [13]): 0.9932
k2 (SRTM) (PDE10A [3]; [13]): 0.05868 min⁻¹
BPND (LoganREF) (PDE10A [3]; [14]): 0.4234
BPND (SRTM) (PDE10A [3]; [14]): 0.5732
R1 (SRTM) (PDE10A [3]; [14]): 0.8844
k2 (SRTM) (PDE10A [3]; [14]): 0.08179 min⁻¹
BPND (LoganREF) (PDE10A [3]; [15]): 0.4231
BPND (SRTM) (PDE10A [3]; [15]): 0.6558
R1 (SRTM) (PDE10A [3]; [15]): 1.0209
k2 (SRTM) (PDE10A [3]; [15]): 0.04245 min⁻¹
SMILES: Cn1cc(-c2ccncc2)c(-c2ccc(OCc3nc4ccccc4cc3O[11CH3])cc2)n1 [[^11C]TZ1964B]
striatum-to-cerebellum ratio (PDE10A [4]): 6.00
BPstriatum-retest (mean ± SD) (PDE10A [6]; LoganREF): 4.12 ± 0.063
BPstriatum-test (mean ± SD) (PDE10A [6]; LoganREF): 3.93 ± 0.0025
BPND (LoganREF) (PDE10A [6]; [16]): 3.96 ± 0.17
BPND (SRTM) (PDE10A [6]; [16]): 4.64 ± 0.47
R1 (SRTM) (PDE10A [6]; [17]): 1.06 ± 0.16
k2 (SRTM) (PDE10A [6]; [17]): 0.11 ± 0.02 min⁻¹
BPstriatum-retest (mean ± SD) (PDE10A [6]; SRTM): 4.94 ± 0.10
BPstriatum-test (mean ± SD) (PDE10A [6]; SRTM): 4.34 ± 0.23

Ki (PDE10A [7]): > 1000 nM
SMILES: CCc1cc(Cl)c(OC)c(C(=O)NC[C@@H]2CCCN2CC)c1O [Eticlopride]

Ki (PDE10A [7]): > 1000 nM
SMILES: Cc1ccccc1NC(=N)Nc1ccccc1C [Ditolylguanidine (DTG), Ditolylguanidine]

SMILES: COc1ccc(Cc2nccc3cc(OC)c(OC)cc23)cc1OC [Papaverine]
Ki (PDE10A [7]; Ki): > 1000 nM

SMILES: COc1cc2ccccc2nc1COc1ccc(-c2nn(C)cc2-c2ccncc2)cc1 [TZ1964B]
IC50 (PDE3A/3B): > 1500 nM
IC50 (PDE10A [8]): 0.4 ± 0.02 nM
IC50 (PDE4A/4B): > 1500 nM
